The source of these data is publication PMC4013241 (Molecular cancer therapeutics, 2014).

One test has as its system p-C-Raf S259. As to the kind of experiment: Western blot of p-C-Raf S259 in U87 or U87PTEN cells. It is filed as cell-based, human. The following applies: 6.3 μM, 1 h. An outline of the steps:
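U87 or PTEN-expressing U87 cells in 6-well plates were pretreated 1 h with vehicle, 50 μM LY294002 or 1 μM wortmannin. Test compound was then added at 6.3 μM for 1 h. Lysates (20 μg protein) were resolved by SDS-PAGE, transferred to PVDF, blocked in 5% milk and immunoblotted.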
In general terms: In western blotting, separated proteins are transferred to a membrane and probed.

In test [1] the test system is p-Akt in intracerebral U87 brain tumors. The test can be described thus: In vivo pharmacodynamics: p-Akt in brain tumor. On the set-up: species or system mouse. The following applies: for p-Akt nadir, of control: within 30 min. In short, it runs like this: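 NIH Swiss nude mice carried U87 cells (10^6 in 10 μl PBS) implanted stereotactically into the caudate putamen. Test compound was given as an IV tail-vein bolus of 5 or 25 mg/kg, or 25 mg/kg 1 h after oral EGFR inhibitor (200 mg/kg). Tumours were collected from 5 min to 10 h (17 h with co-dosing) and lysed at 20 μl buffer/mg. Phospho/total Akt and Erk were measured by MSD as percent of control, at least three mice per time point. ABEC was reported in %-h.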

As for `CN1CCN(c2ccc(Nc3ncc4cc(C#N)c(=O)n(C5CCCC5)c4n3)cc2)CC1` [ON123300], the “p-C-Raf S259 expression” value with p-C-Raf S259 was “partially decreased”. In addition, the “change in p-Akt ABEC from 5 mg/kg to 25 mg/kg” value in test [1] (IV) is 5 fold. Further, the “ABEC p-Akt” value in test [1] (ON123300 5 mg/kg IV) was determined as 63.2 %_h; in test [1] (ON123300 25 mg/kg IV), 304.9 %_h; in test [1] (ON123300 25 mg/kg IV 1 h after oral 200 mg/kg GFN), 765.0 %_h; in test [1] (ON123300 25 mg/kg IV plus oral 200 mg/kg GFN) it was 765 %-h. Moreover, the “p-Akt nadir, of control” value in test [1] (ON123300 5 mg/kg IV) was 73%; in test [1] (ON123300 25 mg/kg IV), 60%. In test [1] (ON123300 25 mg/kg IV plus oral 200 mg/kg GFN, at 4 h after the ON123300 dose), the p-Akt nadir result was “about 30%”. The “p-Akt level at 10 h” value in test [1] (ON123300 25 mg/kg IV, 10 h) is recorded as approximately 60%.
